Laboratory results reported in ChEMBL document CHEMBL1131331, “Structure-activity studies on anticonvulsant sugar sulfamates related to topiramate. Enhanced potency with cyclic sulfate derivatives” (J Med Chem, 1998).

Key:
Mus musculus [1] = assay: Effective dose against maximal electroshock seizures in mice, at 4 hr following oral administration of 10 mg/kg of compound; assay type: functional
Mus musculus [2] = assay: Activity against maximal electroshock seizures in mice, 4 hr following oral administration of 35 mg/kg of compound; assay type: functional
Outline: (§1)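 Mouse maximal electroshock seizure test. An electric shock is applied through corneal electrodes, and block of the hind-limb tonic-extensor seizure is scored. Compounds are given orally, usually to 10 mice per group, and tested 4 h after dosing. The result is reported as percent of dosed animals protected at the stated dose.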

Mus musculus [3] = assay: Compound activity was measured at 4 hr following administration of the oral dosage (perorally) 5 mg/kg in mice, and is reported as percent block at the given dose.; assay type: functional; outline: as §1
[4] = Pharmacokinetic parameter :log P7.4 log P value at pH 7.4; assay type: physicochemical; settings: buffer, read-out: Log D7.4
Outline: (§2)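 Apparent octanol–water partition coefficient D, measured in unbuffered water (pH 7.2–7.6) using an HPLC refractive-index assay. True P is calculated as […], and P7.4 as P/[1 + 10^(7.4 − pKa)], using pKa values from potentiometric titration.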

[5] = (§3) Partition coefficient (logP); assay type: physicochemical; settings: octanol/water; outline: as §2
[6] = Pharmacokinetic parameter :The dissociation constant values at 25 degrees C, obtained by potentiometric titration.; assay type: ADME
[7] = as §3; assay type: physicochemical; settings: octanol/water; outline: as §2; remark: listed apart in the source
[8] = pH 7.4 value at 7.61 pH; assay type: ADME; outline: as §2
Mus musculus [9] = assay: Activity against maximal electroshock seizures in mice, 4 hr following oral administration of 75 mg/kg; assay type: functional; outline: as §1
Mus musculus [10] = assay: Activity against maximal electroshock seizures in mice, 4 hr following oral administration of 300 mg/kg of compound; assay type: functional; outline: as §1
Mus musculus [11] = assay: Compound activity was measured at 4 hr following administration of the oral dosage (perorally) 300 mg/kg in mice, and is reported as percent block at the given dose.; assay type: functional; outline: as §1
Mus musculus [12] = assay: Activity against maximal electroshock seizures in mice, 4 hr following oral administration of 37.5 mg/kg of compound; assay type: functional; outline: as §1
Mus musculus [13] = assay: Activity against maximal electroshock seizures in mice, 4 hr following oral administration of 18.75 mg/kg of compound; assay type: functional; outline: as §1
Mus musculus [14] = assay: Activity against maximal electroshock seizures in mice, 4 hr following oral administration of 80 mg/kg of compound; assay type: functional; outline: as §1
Mus musculus [15] = assay: Activity against maximal electroshock seizures in mice, 4 hr following oral administration of 40 mg/kg of compound; assay type: functional; outline: as §1
Mus musculus [16] = assay: Activity against maximal electroshock seizures in mice, 4 hr following oral administration of 15 mg/kg of compound; assay type: functional; outline: as §1
Mus musculus [17] = assay: Activity against maximal electroshock seizures in mice, 4 hr following oral administration of 30 mg/kg of compound; assay type: functional; outline: as §1
[18] = Inhibition concentration by inhibition of carbonic anhydrase from brain in Rat. 95% confidence limits are given in parentheses.
[19] = as §3; assay type: physicochemical; settings: octanol/water; outline: as §2; remark: listed apart in the source
Mus musculus [20] = species on record: Mus musculus; assay: Compound was tested for the effective dose (ED50) for each time point in Mice. 95% confidence limits are given in parentheses 16 Hour; assay type: functional
Outline: (§4)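 Mouse MES time-course study. Compounds are given orally, and hind-limb tonic-extensor block after corneal-electrode shock is scored at each time point. For each time point, the ED50 (mg/kg) is reported with 95% confidence limits.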

Rattus norvegicus [21] = species on record: Rattus norvegicus; assay: Compound was tested for the effective dose (ED50) for each time point in Rats. 95% confidence limits are given in parentheses 16 Hour; assay type: functional
Outline: (§5)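 Rat MES time-course study. Compounds are given orally, and block of the hind-limb tonic-extensor seizure induced by corneal electroshock is assessed at each time point. For each time point, the ED50 (mg/kg) is reported with 95% confidence limits.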

[22] = Inhibition concentration of the compounds were determined by inhibition of carbonic anhydrase from kidney in Rat. 95% confidence limits are given in parentheses.
[23] = Inhibition concentration by inhibition of carbonic anhydrase from synaptosomes in Rat. 95% confidence limits are given in parentheses.; assay type: subcellular, Brain
[24] = Inhibition concentration by inhibition of carbonic anhydrase from blood in Rat. 95% confidence limits are given in parentheses.
Rattus norvegicus [25] = species on record: Rattus norvegicus; assay: Compound was tested for the effective dose (ED50) for each time point in Rats. 95% confidence limits are given in parentheses 8 Hour; assay type: functional; outline: as §5
Rattus norvegicus [26] = species on record: Rattus norvegicus; assay: Compound was tested for the effective dose (ED50) for each time point in Rats. 95% confidence limits are given in parentheses 1 Hour; assay type: functional; outline: as §5
Rattus norvegicus [27] = species on record: Rattus norvegicus; assay: Compound was tested for the effective dose (ED50) for each time point in Rats. 95% confidence limits are given in parentheses 4 Hour; assay type: functional; outline: as §5
[28] = pH 7.4 value at 7.35 pH; assay type: ADME; outline: as §2
Rattus norvegicus [29] = species on record: Rattus norvegicus; assay: Compound was tested for the effective dose (ED50) for each time point in Rats. 95% confidence limits are given in parentheses 12 Hour; assay type: functional; outline: as §5
Rattus norvegicus [30] = species on record: Rattus norvegicus; assay: Compound was tested for the effective dose (ED50) for each time point in Rats. 95% confidence limits are given in parentheses 2 Hour; assay type: functional; outline: as §5
Mus musculus [31] = species on record: Mus musculus; assay: Compound was tested for the effective dose (ED50) for each time point in Mice. 95% confidence limits are given in parentheses 12 hr; assay type: functional; outline: as §4
Mus musculus [32] = species on record: Mus musculus; assay: Compound was tested for the effective dose (ED50) for each time point in Mice. 95% confidence limits are given in parentheses 1 Hour; assay type: functional
Mus musculus [33] = species on record: Mus musculus; assay: Compound was tested for the effective dose (ED50) for each time point in Mice. 95% confidence limits are given in parentheses 2 Hour; assay type: functional
Rattus norvegicus [34] = species on record: Rattus norvegicus; assay: Compound was tested for the effective dose (ED50) for each time point in Rats. 95% confidence limits are given in parentheses 48 Hour; assay type: functional; outline: as §5
[35] = Inhibition concentration by inhibition of carbonic anhydrase from myelin in Rat. 95% confidence limits are given in parentheses.
Rattus norvegicus [36] = species on record: Rattus norvegicus; assay: Compound was tested for the effective dose (ED50) for each time point in Rats. 95% confidence limits are given in parentheses 24 Hour; assay type: functional; outline: as §5
Mus musculus [37] = species on record: Mus musculus; assay: Compound was tested for the effective dose (ED50) for each time point in Mice. 95% confidence limits are given in parentheses 24 Hour; assay type: functional; outline: as §4
[38] = Inhibition concentration by inhibition of carbonic anhydrase from synaptosomes in Rat
[39] = Inhibition concentration by inhibition of carbonic anhydrase from brain in Rat
[40] = Inhibition concentration by inhibition of carbonic anhydrase from kidney in Rat
[41] = Inhibition concentration by inhibition of carbonic anhydrase from myelin in Rat
[42] = Inhibition concentration by inhibition of carbonic anhydrase from blood in Rat
Mus musculus [43] = species on record: Mus musculus; assay: Compound was tested for the effective dose (ED50) for each time point in Mice. 95% confidence limits are given in parentheses 4 Hour; assay type: functional
[44] = pH 7.4 value at pH 7.25; assay type: ADME; outline: as §2
[45] = Inhibition concentration by inhibition of carbonic anhydrase from kidney in Rat. 95% confidence limits are given in parentheses.

Compound: CC1(C)O[C@@H]2[C@@H](CC[C@@]3(COS(N)(=O)=O)OC(C)(C)O[C@@H]23)O1
- ED50 (Mus musculus [1]): 16.6 mg/kg
- Block (Mus musculus [2]): 80%
- Block (Mus musculus [3]): 30%

Compound: CCC1(CC)O[C@@H]2[C@@H](CO[C@@]3(COS(N)(=O)=O)OC(C)(C)O[C@@H]23)O1
- logD [4]: 1.5
- logP [5]: 1.52
- pKa [6]: 8.62
- logP [7]: 1.55
- P7.4 [8]: 31.5
- Block (Mus musculus [9]): 0%
- Block (Mus musculus [10]): 80%

Compound: CC(C)(C)OC(=O)N=S1O[C@@H]2[C@@H](CO[C@@]3(COS(N)(=O)=O)OC(C)(C)O[C@@H]23)O1 (stereo not given in full)
- Block (Mus musculus [11]): 40%

Compound: CC1(C)O[C@H]2[C@H](O)[C@@H](Cl)CO[C@@]2(COS(N)(=O)=O)O1
- ED50 (Mus musculus [1]): 24 mg/kg
- Block (Mus musculus [12]): 90%
- Block (Mus musculus [13]): 50%

Compound: CC1(C)O[C@H]2[C@H](CO[C@]3(COS(N)(=O)=O)OC(C)(C)O[C@H]23)O1
- ED50 (Mus musculus [1]): 82 mg/kg
- Block (Mus musculus [14]): 50%
- Block (Mus musculus [15]): 20%

Compound: CC1(C)O[C@@H]2[C@H]3OS(=O)(=O)O[C@H]3CO[C@]2(COS(N)(=O)=O)O1
- ED50 (Mus musculus [1]): 22 mg/kg
- Block (Mus musculus [16]): 30%
- Block (Mus musculus [17]): 80%

Compound: CC1(C)O[C@H]2[C@@H]3OS(=O)(=O)O[C@@H]3CO[C@@]2(COS(N)(=O)=O)O1
- logD [4]: 0.38
- IC50 [18]: 21 nM
- logP [19]: 2.44
- ED50 (Mus musculus [20]): 50 mg/kg
- ED50 (Rattus norvegicus [21]): 2.5 mg/kg
- IC50 [22]: 130 nM
- IC50 [23]: 21 nM
- logP [5]: 0.42
- IC50 [24]: 84 nM
- ED50 (Rattus norvegicus [25]): 1 mg/kg
- ED50 (Rattus norvegicus [26]): 3.8 mg/kg
- ED50 (Rattus norvegicus [27]): 1.7 mg/kg
- pKa [6]: 8.51
- P7.4 [28]: 2.42
- ED50 (Rattus norvegicus [29]): 1.3 mg/kg
- logP [7]: -1.01
- Block (Mus musculus [2]): 100%
- ED50 (Rattus norvegicus [30]): 5.1 mg/kg
- ED50 (Mus musculus [31]): 23 mg/kg
- ED50 (Mus musculus [32]; Mus musculus, 1 h, read-out: ED50): 8.6 mg/kg
- ED50 (Mus musculus [33]; Mus musculus, 2 h, read-out: ED50): 6.6 mg/kg
- ED50 (Rattus norvegicus [34]): 18 mg/kg
- IC50 [35]: 52 nM
- ED50 (Rattus norvegicus [36]): 2.6 mg/kg
- ED50 (Mus musculus [37]): 72 mg/kg

Compound: CC(=O)Nc1nnc(S(N)(=O)=O)s1 [ACETAZOLAMIDE]
- IC50 [38]: 7 nM
- IC50 [39]: 12 nM
- IC50 [40]: 650 nM
- IC50 [41]: 24 nM
- IC50 [42]: 37 nM

Compound: CC1(C)O[C@@H]2[C@@H](CO[C@@]3(COS(N)(=O)=O)OC(C)(C)O[C@@H]23)O1 [TOPIRAMATE]
- ED50 (Mus musculus [1]): 53 mg/kg
- logD [4]: 0.51
- ED50 (Mus musculus [43]): 53.5 mg/kg
- P7.4 [44]: 3.31
- IC50 [18]: 4550 nM
- logP [19]: 3.26
- ED50 (Rattus norvegicus [21]): 103 mg/kg
- IC50 [23]: 4840 nM
- logP [5]: 0.53
- IC50 [24]: 8890 nM
- ED50 (Rattus norvegicus [25]): 15 mg/kg
- ED50 (Rattus norvegicus [26]): 15 mg/kg
- ED50 (Rattus norvegicus [27]): 6.7 mg/kg
- pKa [6]: 8.66
- IC50 [45]: 8350 nM
- ED50 (Rattus norvegicus [29]): 34 mg/kg
- logP [7]: 0.5
- ED50 (Rattus norvegicus [30]): 16 mg/kg
- ED50 (Mus musculus [31]): 246 mg/kg
- ED50 (Mus musculus [32]): 43.8 mg/kg
- ED50 (Mus musculus [33]): 47.6 mg/kg
- ED50 (Rattus norvegicus [34]): > 1000 mg/kg
- IC50 [35]: 1360 nM
- ED50 (Rattus norvegicus [36]): 153 mg/kg
- ED50 (Mus musculus [37]): > 1000 mg/kg
